Experiments:
Type in all cases: functional
TK-10 = assay: Growth inhibition of human TK10 cells assessed as cell growth at 10 uM after 48 hrs by sulforhodamine B assay; details: TK-10, 48 h, read-out: Activity
Outline: (§1)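 NCI 60-cell-line panel from nine tumour types (leukaemia, lung, colon, CNS, melanoma, ovarian, renal, prostate, breast). Each compound was added at one single concentration, and cultures were incubated for 48 h. Results are reported as percent growth inhibition.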

MOLT-4 = assay: Growth inhibition of human MOLT4 cells assessed as cell growth at 10 uM after 48 hrs by sulforhodamine B assay; details: MOLT-4, 48 h, read-out: Activity
Outline: (§2)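 NCI 60-cell-line panel screen (nine cancer types). Compounds added at single concentration 10^-5 M, cultures incubated 48 h; growth inhibition percentages reported.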

KM12 = assay: Growth inhibition of human KM12 cells assessed as cell growth at 10 uM after 48 hrs by sulforhodamine B assay; details: KM12, 48 h, read-out: Activity; outline: as §2
MDA-MB-231 = assay: Growth inhibition of human MDA-MB-231 cells assessed as cell growth at 10 uM after 48 hrs by sulforhodamine B assay; details: MDA-MB-231, 48 h, read-out: Activity; outline: as §2
U-251 = assay: Growth inhibition of human U251 cells assessed as cell growth at 10 uM after 48 hrs by sulforhodamine B assay; details: U-251, 48 h, read-out: Activity; outline: as §1
PC-3 = assay: Growth inhibition of human PC3 cells assessed as cell growth at 10 uM after 48 hrs by sulforhodamine B assay; details: PC-3, 48 h, read-out: Activity; outline: as §2
OVCAR-4 = assay: Growth inhibition of human OVCAR4 cells assessed as cell growth at 10 uM after 48 hrs by sulforhodamine B assay; details: OVCAR-4, 48 h, read-out: Activity; outline: as §2
Malme-3M = assay: Growth inhibition of human MALME-3M cells assessed as cell growth at 10 uM after 48 hrs by sulforhodamine B assay; details: read-out: Activity; outline: as §2
NCI-H522 = assay: Growth inhibition of human NCI-H522 cells assessed as cell growth at 10 uM after 48 hrs by sulforhodamine B assay; details: NCI-H522, 48 h, read-out: Activity; outline: as §2
BT-549 = assay: Growth inhibition of human BT549 cells assessed as cell growth at 10 uM after 48 hrs by sulforhodamine B assay; details: BT-549, 48 h, read-out: Activity; outline: as §2
SR = assay: Growth inhibition of human SR cells assessed as cell growth at 10 uM after 48 hrs by sulforhodamine B assay; details: read-out: Activity; outline: as §1
CCRF-CEM = assay: Growth inhibition of human CCRF-CEM cells assessed as cell growth at 10 uM after 48 hrs by sulforhodamine B assay; details: read-out: Activity; outline: as §2
ACHN = assay: Growth inhibition of human ACHN cells assessed as cell growth at 10 uM after 48 hrs by sulforhodamine B assay; details: read-out: Activity; outline: as §2
SF-268 = assay: Growth inhibition of human SF268 cells assessed as cell growth at 10 uM after 48 hrs by sulforhodamine B assay; details: SF-268, 48 h, read-out: Activity; outline: as §2
HL-60(TB) = assay: Growth inhibition of human HL-60(TB) cells assessed as cell growth at 10 uM after 48 hrs by sulforhodamine B assay; details: HL-60, 48 h, read-out: Activity
Outline: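 Screened by the NCI in its 60-cell-line panel covering nine cancer types, including leukemia. Compounds were added at a single concentration, and the cultures were incubated for 48 h. Results are reported as percent growth inhibition.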

SK-MEL-2 = assay: Growth inhibition of human SK-MEL-2 cells assessed as cell growth at 10 uM after 48 hrs by sulforhodamine B assay; details: SK-MEL-2, 48 h, read-out: Activity; outline: as §2
SNB-75 = assay: Growth inhibition of human SNB75 cells assessed as cell growth at 10 uM after 48 hrs by sulforhodamine B assay; details: SNB-75, 48 h, read-out: Activity; outline: as §1
UO-31 = assay: Growth inhibition of human UO31 cells assessed as cell growth at 10 uM after 48 hrs by sulforhodamine B assay; details: UO-31, 48 h, read-out: Activity; outline: as §1
HCT-15 = assay: Growth inhibition of human HCT15 cells assessed as cell growth at 10 uM after 48 hrs by sulforhodamine B assay; details: HCT-15, 48 h, read-out: Activity; outline: as §2
LOX IMVI = assay: Growth inhibition of human LOXIMVI cells assessed as cell growth at 10 uM after 48 hrs by sulforhodamine B assay; details: read-out: Activity; outline: as §2
HOP-92 = assay: Growth inhibition of human HOP92 cells assessed as cell growth at 10 uM after 48 hrs by sulforhodamine B assay; details: HOP-92, 48 h, read-out: Activity; outline: as §2
HCT-116 = assay: Growth inhibition of human HCT116 cells assessed as cell growth at 10 uM after 48 hrs by sulforhodamine B assay; details: HCT-116, 48 h, read-out: Activity; outline: as §2
DU-145 = assay: Growth inhibition of human DU145 cells assessed as cell growth at 10 uM after 48 hrs by sulforhodamine B assay; details: DU-145, 48 h, read-out: Activity; outline: as §2
NCI-H322M = assay: Growth inhibition of human NCI-H322M cells assessed as cell growth at 10 uM after 48 hrs by sulforhodamine B assay; details: read-out: Activity; outline: as §2
SF-539 = assay: Growth inhibition of human SF539 cells assessed as cell growth at 10 uM after 48 hrs by sulforhodamine B assay; details: SF-539, 48 h, read-out: Activity; outline: as §2
786-0 = assay: Growth inhibition of human 786-0 cells assessed as cell growth at 10 uM after 48 hrs by sulforhodamine B assay; details: 786-0, 48 h, read-out: Activity; outline: as §2
SW-620 = assay: Growth inhibition of human SW620 cells assessed as cell growth at 10 uM after 48 hrs by sulforhodamine B assay; details: SW-620, 48 h, read-out: Activity; outline: as §1
RPMI-8226 = assay: Growth inhibition of human RPMI8226 cells assessed as cell growth at 10 uM after 48 hrs by sulforhodamine B assay; details: RPMI-8226, 48 h, read-out: Activity; outline: as §2
A549 = assay: Growth inhibition of human A549/ATCC cells assessed as cell growth at 10 uM after 48 hrs by sulforhodamine B assay; details: A549, 48 h, read-out: Activity; outline: as §2
HOP-62 = assay: Growth inhibition of human HOP62 cells assessed as cell growth at 10 uM after 48 hrs by sulforhodamine B assay; details: HOP-62, 48 h, read-out: Activity; outline: as §2
MCF7 = assay: Growth inhibition of human MCF7 cells assessed as cell growth at 10 uM after 48 hrs by sulforhodamine B assay; details: MCF7, 48 h, read-out: Activity; outline: as §2
HT-29 = assay: Growth inhibition of human HT-29 cells assessed as cell growth at 10 uM after 48 hrs by sulforhodamine B assay; details: HT-29, 48 h, read-out: Activity; outline: as §2
A498 = assay: Growth inhibition of human A498 cells assessed as cell growth at 10 uM after 48 hrs by sulforhodamine B assay; details: A498, 48 h, read-out: Activity; outline: as §2

Structure (SMILES)	growth at 10 µM (TK-10)	growth at 10 µM (MOLT-4)	growth at 10 µM (KM12)	growth at 10 µM (MDA-MB-231)	growth at 10 µM (U-251)	growth at 10 µM (PC-3)	growth at 10 µM (OVCAR-4)	growth at 10 µM (Malme-3M)	growth at 10 µM (NCI-H522)	growth at 10 µM (BT-549)	growth at 10 µM (SR)	growth at 10 µM (CCRF-CEM)	growth at 10 µM (ACHN)	growth at 10 µM (SF-268)	growth at 10 µM (HL-60(TB))	growth at 10 µM (SK-MEL-2)	growth at 10 µM (SNB-75)	growth at 10 µM (UO-31)	growth at 10 µM (HCT-15)	growth at 10 µM (LOX IMVI)	further results
CCOc1ccc(-n2nc(C(=O)NCc3cc(F)cc(F)c3)nc2-c2cc(OC)c(OC)c(OC)c2)cc1	79.9%	45.1%	65.8%	43.1%	74.3%	40.2%	65.8%	90.1%	50.9%	68.7%	64%	85.6%	54.4%	65.5%	61.4%	65.5%	43.4%	25.8%	61%	66.6%	growth at 10 µM (HOP-92): 61.1%; growth at 10 µM (HCT-116): 49.7%; growth at 10 µM (DU-145): 86.9%; growth at 10 µM (NCI-H322M): 61.5%; growth at 10 µM (SF-539): 70.7%; growth at 10 µM (786-0): 65.9%; growth at 10 µM (SW-620): 91.4%; growth at 10 µM (RPMI-8226): 47%; growth at 10 µM (A549): 57%; growth at 10 µM (HOP-62): 75.2%; growth at 10 µM (MCF7): 44.3%; growth at 10 µM (HT-29): 61.7%; growth at 10 µM (A498): 64.4%
CCOc1ccc(-n2nc(C(=O)Nc3cc(F)cc(F)c3)nc2-c2cc(OC)c(OC)c(OC)c2)cc1	96.9%	63.9%	85.9%	64.3%	82%	69.9%	84.8%	97.5%	61.6%	101%	61.8%	84.1%	82.7%	88.9%	96.1%	92.9%	58%	53.5%	77.9%	86.6%	growth at 10 µM (HOP-92): 67.8%; growth at 10 µM (HCT-116): 95.2%; growth at 10 µM (DU-145): 98.2%; growth at 10 µM (NCI-H322M): 85.3%; growth at 10 µM (SF-539): 82.4%; growth at 10 µM (786-0): 82.1%; growth at 10 µM (SW-620): 99.3%; growth at 10 µM (RPMI-8226): 69.4%; growth at 10 µM (A549): 73.8%; growth at 10 µM (HOP-62): 95%; growth at 10 µM (MCF7): 79%; growth at 10 µM (HT-29): 89%; growth at 10 µM (A498): 56%
CCOc1ccc(-n2nc(C(=O)Nc3ccccc3)nc2-c2cc(OC)c(OC)c(OC)c2)cc1	72.5%	42.9%	27.5%	43.9%	36.1%	44.9%	59.5%	54.5%	22.8%	60.9%	17%	50.8%	62.8%	76.5%	32.9%	37.7%	35.1%	37.7%	35.4%	55.8%	growth at 10 µM (HOP-92): 46%; growth at 10 µM (HCT-116): 21.2%; growth at 10 µM (DU-145): 89.6%; growth at 10 µM (NCI-H322M): 67.6%; growth at 10 µM (SF-539): 62%; growth at 10 µM (786-0): 69.4%; growth at 10 µM (SW-620): 36.1%; growth at 10 µM (RPMI-8226): 47.4%; growth at 10 µM (A549): 41.4%; growth at 10 µM (HOP-62): 55.7%; growth at 10 µM (MCF7): 37%; growth at 10 µM (HT-29): 13%; growth at 10 µM (A498): 10.3%
